Experimental data published in ChEMBL document CHEMBL4145451, “1,3,5-triazaspiro[5.5]undeca-2,4-dienes as selective Mycobacterium tuberculosis dihydrofolate reductase inhibitors with potent whole cell activity” (Eur J Med Chem, 2018).
Converted amounts (≈) assume the structure as drawn.

Tests used:
Dihydrofolate reductase [1] = target: T1, Dihydrofolate reductase (Homo sapiens, UniProt P00374); experiment: Inhibition of human DHFR assessed as reduction in consumption of NADPH using DHF as substrate by fluorescence method
T1 sequence (P00374 whole entry): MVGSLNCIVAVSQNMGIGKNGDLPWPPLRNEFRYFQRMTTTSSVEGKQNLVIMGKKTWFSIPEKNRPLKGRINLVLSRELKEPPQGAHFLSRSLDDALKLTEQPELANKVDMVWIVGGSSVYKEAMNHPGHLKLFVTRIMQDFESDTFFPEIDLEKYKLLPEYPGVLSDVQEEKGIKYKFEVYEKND

[2] = tested on: Mycobacterium tuberculosis; experiment: Antimycobacterial activity against Mycobacterium tuberculosis H37Rv infected in human THP1 cells after 5 days by Steady-Glo luminescence assay; assay type: functional; settings: 120 h
Dihydrofolate reductase [3] = target: T2, Dihydrofolate reductase (Mycobacterium tuberculosis, UniProt P9WNX1); experiment: Inhibition of Mycobacterium tuberculosis H37Rv DHFR expressed in Escherichia coli assessed as reduction in consumption of NADPH using DHF as substrate by fluorescence method
T2 sequence (P9WNX1 whole entry): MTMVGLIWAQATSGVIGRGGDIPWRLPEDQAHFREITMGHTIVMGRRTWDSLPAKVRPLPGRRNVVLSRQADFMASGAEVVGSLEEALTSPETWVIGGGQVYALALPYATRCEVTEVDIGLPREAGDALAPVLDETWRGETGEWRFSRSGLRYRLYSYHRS

[4] = tested on: Mycobacterium tuberculosis; experiment: Antimycobacterial activity against Mycobacterium tuberculosis H37Rv by resazurin dye based two-fold dilution assay; assay type: functional
Dihydrofolate reductase [5] = target: T1, Dihydrofolate reductase; experiment: Inhibition of human DHFR assessed as reduction in consumption of NADPH using DHF as substrate incubated for 3 mins measured for 2 mins by spectrophotometric method
[6] = Cytotoxicity against African green monkey Vero cells by MTT assay; assay type: cell-based; settings: chlorocebus sabaeus
Dihydrofolate reductase [7] = target: T2, Dihydrofolate reductase; experiment: Inhibition of Mycobacterium tuberculosis H37Rv DHFR assessed as reduction in consumption of NADPH using DHF as substrate incubated for 3 mins measured for 2 mins by spectrophotometric method
[8] = Cytotoxicity against human HepG2 cells assessed as reduction in cell viability by MTS assay; assay type: cell-based
Procedure, shortened: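 HepG2 cells were grown in DMEM with 10% heat-inactivated FBS at 37 °C and 5% CO2, then exposed to 2-fold serially diluted compound. Viability was read by MTS absorbance at 490 nm. CC50 is the concentration giving a 50% viability drop, taken from the absorbance-versus-concentration plot. Triton X-100 was the positive control. Means of 3 independent experiments.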

Dihydrofolate reductase [9] = target: T2, Dihydrofolate reductase; experiment: Inhibition of Mycobacterium tuberculosis His-tagged DHFR assessed as reduction in consumption of NADPH using DHF as substrate measured every 30 secs over 6 mins by spectrophotometric method
Dihydrofolate reductase [10] = target: T1, Dihydrofolate reductase; experiment: Inhibition of recombinant human DHFR assessed as reduction in consumption of NADPH using DHF as substrate measured every 30 secs over 6 mins by spectrophotometric method
[11] = Aqueous solubility of compound in pH 7.4 solution after 90 mins by UV method; assay type: physicochemical; settings: aqueous solution pH 7.4, pH 7.4
Procedure, shortened: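 Compound was diluted from a 10 mM DMSO stock to final 3.13–100 µM in 45 mM ethanolamine/potassium dihydrogen phosphate/potassium acetate buffer, pH 7.4. After 90 min at room temperature the solution was filtered and diluted with acetonitrile and buffer. Absorbance was read at 330 nm.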

[12] = tested on: Mycobacterium tuberculosis; experiment: Antimycobacterial activity against Mycobacterium tuberculosis H37Rv after 10 days by broth dilution method; assay type: functional; settings: 240 h
Procedure, shortened: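 Broth microdilution. Mid-log cultures (OD600 0.4–0.6) were diluted and added to 2-fold serial compound dilutions in DMSO, giving a final 5 × 10^5 CFU/mL in 7H9-albumin-dextrose-catalase-glycerol-Tween 80. Plates were sealed and incubated at 37 °C for 10 days with shaking at 80 rpm. OD600 was read; MIC50 and MIC90 are the lowest concentrations giving 50% and 90% growth inhibition. Rifampicin and DMSO served as controls. Means of 3 independent experiments.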

[13] = Intrinsic clearance in female rat liver microsomes at 3 uM preincubated for 5 mins followed by NADPH addition measured up to 45 mins by LC-MS/MS analysis; assay type: ADME, microsome; settings: read-out: CLH
Procedure, shortened: (§1)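 Compound (final 3 µM) was incubated with male or female rat liver microsomes (0.3 mg protein/mL) in 0.1 M phosphate pH 7.4. After a 5 min pre-incubation at 37 °C, NADPH (final 1 mM) was added to start the reaction. Samples were taken at 0, 5, 10, 15, 30 and 45 min and the remaining compound was quantified by LC-MS.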

[14] = Hemolytic activity in human RBC after 24 hrs; assay type: ADME, cell-based, Erythrocyte; settings: red blood cells (erythrocytes), read-out: LC50
Procedure, shortened: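 Red blood cells were PBS-washed and resuspended at 10^6/mL, then incubated 24 h with compound. After centrifugation at 1000 g for 10 min, supernatant absorbance was read at 540 nm. PBS served as the negative control and 0.1% Triton X-100 as the positive control. Reported as LC50.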

[15] = Selectivity index, ratio of CC50 for cytotoxicity against human HepG2 cells to MIC90 for antimycobacterial activity against Mycobacterium tuberculosis H37Rv; assay type: toxicity, cell-based; settings: HepG2 cells versus Mycobacterium tuberculosis H37Rv, read-out: Selectivity Index
Procedure, shortened: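 H37Rv grown to mid-log (OD600 0.4–0.6), 5 × 10^5 CFU/mL, in supplemented 7H9 with 2-fold compound dilutions (DMSO), 10 days at 37 °C shaken. MIC90 is the lowest concentration giving 90% inhibition by OD600. HepG2 cells in DMEM/10% FBS are exposed to 2-fold dilutions, and CC50 (50% viability loss) is read by MTS absorbance at 490 nm. SI = CC50/MIC90. Means of 3 independent experiments.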

[16] = Intrinsic clearance in male rat liver microsomes at 3 uM preincubated for 5 mins followed by NADPH addition measured up to 45 mins by LC-MS/MS analysis; assay type: ADME, microsome; settings: read-out: CLH; procedure, shortened: as §1
[17] = Half life in female rat liver microsomes at 3 uM preincubated for 5 mins followed by NADPH addition measured up to 45 mins by LC-MS/MS analysis; assay type: ADME, microsome; procedure, shortened: as §1
[18] = Half life in male rat liver microsomes at 3 uM preincubated for 5 mins followed by NADPH addition measured up to 45 mins by LC-MS/MS analysis; assay type: ADME, microsome; procedure, shortened: as §1
[19] = Selectivity index, ratio of IC50 for inhibition of recombinant human DHFR to IC50 for inhibition of Mycobacterium tuberculosis His-tagged DHFR
Procedure, shortened: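 Spectrophotometric DHFR assay at room temperature in 0.15 M potassium phosphate, pH 7, with 50 µM DHF, 60 µM NADPH and 1.5 × 10^-3 units recombinant human DHFR or 0.3 ng/mL recombinant Mtb DHFR, plus serial inhibitor concentrations in DMSO. NADPH use is followed at 340 nm every 30 s for 6 min. Slope versus uninhibited gives % inhibition, and IC50 comes from log-dose curves. SI = human IC50 / Mtb IC50.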

Dihydrofolate reductase [20] = target: T2, Dihydrofolate reductase; experiment: Inhibition of Mycobacterium tuberculosis H37Rv DHFR expressed in Escherichia coli BL21(DE3) assessed as reduction in consumption of NADPH using DHF as substrate preincubated for 1 min followed by DHF addition and measured for 2 mins by spectrophotometric method
[21] = tested on: Mycobacterium tuberculosis; experiment: Antimycobacterial activity against GFP-fused Mycobacterium tuberculosis H37Rv after 7 days BacTiter-Glo assay; assay type: functional; settings: 168 h
A549 = experiment: Cytotoxicity against human A549 cells; assay type: cell-based
Dihydrofolate reductase [22] = target: T1, Dihydrofolate reductase; experiment: Inhibition of human DHFR

**Q.** Which IC50 (Dihydrofolate reductase [1]) does the source give for `COc1ccc(-c2nc3c(N)nc(N)nc3nc2C(C)C)cc1` here?
**A.** 0.382 µM

**Q.** And the MIC90 [2]?
**A.** 2.9 µM (≈ 0.9 µg/mL)

**Q.** And the IC50 (Dihydrofolate reductase [3])?
**A.** 0.0545 µM

**Q.** Which MIC [4] does the source give for `Nc1nc(N)nc(-c2ccc(OCc3ccc(Cl)cc3)cc2)n1` here?
**A.** 1.76 µM (≈ 0.577 µg/mL)

**Q.** And the IC50 (Dihydrofolate reductase [5])?
**A.** 83.3 µM

**Q.** What about the CC50 [6] of the same compound?
**A.** 333 µM

**Q.** What about the IC50 (Dihydrofolate reductase [7]) of the same compound?
**A.** 5.17 µM

**Q.** For `N#Cc1ccc(Cn2ccc3c4c(N)nc(N)nc4ccc32)cc1`, which IC50 (Dihydrofolate reductase [1]) is on record?
**A.** 0.0068 µM

**Q.** And the MIC90 [2]?
**A.** 0.5 µM (≈ 0.157 µg/mL)

**Q.** And the IC50 (Dihydrofolate reductase [3])?
**A.** 0.0101 µM

**Q.** With `Cc1c(Cc2ccccc2Br)cnc2nc(N)nc(N)c12` as the compound, how does the IC50 (Dihydrofolate reductase [1]) read?
**A.** 0.0076 µM

**Q.** And the MIC90 [2]?
**A.** 1.3 µM (≈ 0.447 µg/mL)

**Q.** What about the IC50 (Dihydrofolate reductase [3]) of the same compound?
**A.** 0.0082 µM

**Q.** Which CC50 [8] does the source give for `Cl.NC1=NC2(CCCCC2)N(c2ccc(OCc3cn(CCCCOc4ccc5ccc(=O)oc5c4)nn3)cc2)C(N)=N1` here?
**A.** > 100 µM

**Q.** What about the IC50 (Dihydrofolate reductase [9]) of the same compound?
**A.** 0.82 µM

**Q.** And the IC50 (Dihydrofolate reductase [10])?
**A.** 15.3 µM

**Q.** And the solubility at 1.5 h [11]?
**A.** 95.8 µM

**Q.** What about the MIC50 [12] of the same compound?
**A.** 0.01 µM

**Q.** And the MIC90 [12]?
**A.** 0.025 µM

**Q.** And the microsomal CLint at 3 µM [13]?
**A.** 20.4 µL/min/mg

**Q.** And the HC50 at 24 h [14]?
**A.** > 100 µM

**Q.** What about the selectivity ratio [15] of the same compound?
**A.** > 4000

**Q.** And the microsomal CLint at 3 µM [16]?
**A.** 39.2 µL/min/mg

**Q.** What about the half-life at 3 µM [17] of the same compound?
**A.** 1.89 h

**Q.** What about the half-life at 3 µM [18] of the same compound?
**A.** 0.983 h

**Q.** What about the Ratio IC50 [19] of the same compound?
**A.** 18.7

**Q.** With `CCOC(=O)CC[C@H](NC(=O)c1ccc(N(C)Cc2cnc3nc(N)nc(N)c3n2)cc1)C(=O)OCC` as the compound, how does the IC50 (Dihydrofolate reductase [20]) read?
**A.** 0.03 µM

**Q.** And the MIC90 [21]?
**A.** 0.6 µM (≈ 0.306 µg/mL)

**Q.** What does the source list for `Cl.NC1=NC2(CCCCC2)N(c2ccc(OCc3cn(CCCOc4ccc5ccc(=O)oc5c4)nn3)cc2)C(N)=N1`?
**A.** CC50 [8]: > 100 µM; IC50 (Dihydrofolate reductase [9]): 1.34 µM; IC50 (Dihydrofolate reductase [10]): 12 µM; solubility at 1.5 h [11]: > 100 µM; MIC50 [12]: 0.01 µM; MIC90 [12]: 0.025 µM; microsomal CLint at 3 µM [13]: 8.6 µL/min/mg; HC50 at 24 h [14]: > 100 µM; selectivity ratio [15]: > 4000; microsomal CLint at 3 µM [16]: 27.8 µL/min/mg; half-life at 3 µM [17]: 4.51 h; half-life at 3 µM [18]: 1.39 h; Ratio IC50 [19]: 8.95

**Q.** What does the source list for `Nc1nc(N)nc(-c2ccc(OCc3cccc(Cl)c3)cc2)n1`?
**A.** MIC [4]: 1.57 µM (≈ 0.515 µg/mL); IC50 (Dihydrofolate reductase [5]): 72.5 µM; CC50 [6]: 387 µM; IC50 (Dihydrofolate reductase [7]): 5.62 µM

**Q.** With `COC(=O)CC[C@H](NC(=O)c1ccc(N(C)Cc2cnc3nc(N)nc(N)c3n2)cc1)C(=O)OC` as the compound, how does the IC50 (Dihydrofolate reductase [20]) read?
**A.** 0.05 µM

**Q.** And the MIC90 [21]?
**A.** 0.2 to 0.4 µM (≈ 0.0965 to 0.193 µg/mL)

**Q.** With `NC1=NC2(CCCCC2)N(Cc2ccc(Cl)cc2)C(N)=N1` as the compound, how does the IC50 (A549) read?
**A.** > 100 µM

**Q.** And the IC50 (Dihydrofolate reductase [22])?
**A.** > 100 µM

**Q.** With `Cl.NC1=NC2(CCCCC2)N(Cc2cn(CCCCCOc3ccc4oc(=O)ccc4c3)nn2)C(N)=N1` as the compound, how does the IC50 (Dihydrofolate reductase [9]) read?
**A.** > 100 µM

**Q.** With `Cl.NC1=NC2(CCCCC2)N(c2ccc(OCc3cn(CCCc4ccccc4)nn3)cc2)C(N)=N1` as the compound, how does the IC50 (Dihydrofolate reductase [9]) read?
**A.** 5.82 µM

**Q.** What about the IC50 (Dihydrofolate reductase [10]) of the same compound?
**A.** 3.67 µM

**Q.** What about the Ratio IC50 [19] of the same compound?
**A.** 0.63
